# Results gathered from unrelated publications.
# Target: 5-hydroxytryptamine receptor 1A (HTR1A, Homo sapiens, UniProt P08908)
# Sequence (P08908 1-422, as in one of the studies): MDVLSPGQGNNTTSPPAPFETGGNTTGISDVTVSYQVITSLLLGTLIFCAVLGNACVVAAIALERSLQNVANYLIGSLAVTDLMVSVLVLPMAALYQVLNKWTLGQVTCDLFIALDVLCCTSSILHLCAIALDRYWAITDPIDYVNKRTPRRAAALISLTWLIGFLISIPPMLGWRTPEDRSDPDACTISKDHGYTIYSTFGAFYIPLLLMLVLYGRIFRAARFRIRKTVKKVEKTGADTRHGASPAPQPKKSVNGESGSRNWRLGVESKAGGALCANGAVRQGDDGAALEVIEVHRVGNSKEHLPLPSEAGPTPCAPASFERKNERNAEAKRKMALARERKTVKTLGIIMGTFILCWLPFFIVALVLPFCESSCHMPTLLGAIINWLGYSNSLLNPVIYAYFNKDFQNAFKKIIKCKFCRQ
Compound,test,measurement,result
C[C@H](N)Cn1ncc2ccc3c(c21)CCCO3,"cell-free assay, radioligand",Ki,294 nM
CN(C)CCc1c[nH]c2cccc(O)c12,"ligand displacement, radioligand",Ki,84 nM
CCCCCNC(=N)N/N=C/c1c[nH]c2ccc(OC)cc12,"ligand displacement, radioligand",IC50,143 nM
NCCc1c[nH]c2cccc(O)c12,"ligand displacement, radioligand",Ki,44 nM
CC[C@@H](CO)NC(=O)[C@@H]1C=C2c3cccc4c3c(cn4C)C[C@H]2N(C)C1,cell-free assay,Ki,70 nM
CC(CCc1ccccc1)NC(C)C(O)c1ccc(O)cc1 (stereo not drawn),"calcium signal, antagonist",IC50,11800 nM
COCCCN1CCN(c2ccccc2OC)CC1,cell-free assay,Ki,110 nM
NCCc1c[nH]c2cc(F)ccc12,"ligand displacement, radioligand",Ki,267 nM
CN1C[C@@H](CO)C=C2c3cccc4[nH]cc(c34)C[C@H]21,"ligand displacement, radioligand",IC50,2.3 nM
